Target: T1, C-X-C chemokine receptor type 4 (Homo sapiens, UniProt P61073)
Assay: Competitive inhibition of [125I]-CXCL12 binding to CXCR4 in human Jurkat cells at 1 uM in absence of ZnCl2 after 2 hrs by gamma counting analysis relative to control
Type: cell-based
Details: not given

T1 sequence (P61073 whole entry): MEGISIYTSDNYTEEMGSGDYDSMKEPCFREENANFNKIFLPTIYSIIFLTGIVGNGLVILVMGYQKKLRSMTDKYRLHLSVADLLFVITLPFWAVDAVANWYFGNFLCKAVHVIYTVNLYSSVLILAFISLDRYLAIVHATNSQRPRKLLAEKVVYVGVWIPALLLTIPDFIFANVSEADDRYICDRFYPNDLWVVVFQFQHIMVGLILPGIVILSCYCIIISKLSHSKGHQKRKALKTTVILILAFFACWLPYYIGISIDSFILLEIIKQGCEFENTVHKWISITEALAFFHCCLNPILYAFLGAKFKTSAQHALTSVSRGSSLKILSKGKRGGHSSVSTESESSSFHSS

| SMILES | inhibition |
| --- | --- |
| c1ccc(CN(Cc2ccc(-c3ncccc3CN3CCCNCCNCCCNCC3)cc2)Cc2ccccn2)nc1 | 41.4% |
| c1ccc(CN(Cc2ccnc(-c3ccc(CN4CCCNCCNCCCNCC4)cc3)c2)Cc2ccccn2)nc1 | 39.2% |
| c1ccc(CN(Cc2ccccn2)Cc2ccccc2-c2ccccc2CN2CCCNCCNCCCNCC2)nc1 | 90.4% |
| c1ccc(CN(Cc2cccc(-c3ccccc3CN3CCCNCCNCCCNCC3)c2)Cc2ccccn2)nc1 | 46.1% |
| c1ccc(CN(Cc2ccc3c(c2)-c2cc(CN4CCCNCCNCCCNCC4)ccc2OCCCCO3)Cc2ccccn2)nc1 | 57.3% |
| c1ccc(CN(Cc2ccc3ccc(CN4CCCNCCNCCCNCC4)cc3c2)Cc2ccccn2)nc1 | 83.5% |

Test system: not listed separately
Assay: Cytotoxicity against human MT4 cells in absence of ZnCl2
Type: cell-based
Details: not given

| SMILES | CC50 |
| --- | --- |
| c1ccc(CN(Cc2ccc(-c3ncccc3CN3CCCNCCNCCCNCC3)cc2)Cc2ccccn2)nc1 | > 10000 nM |
| c1ccc(CN(Cc2ccnc(-c3ccc(CN4CCCNCCNCCCNCC4)cc3)c2)Cc2ccccn2)nc1 | > 10000 nM |
| c1ccc(CN(Cc2ccccn2)Cc2ccccc2-c2ccccc2CN2CCCNCCNCCCNCC2)nc1 | > 10000 nM |
| c1ccc(CN(Cc2cccc(-c3ccccc3CN3CCCNCCNCCCNCC3)c2)Cc2ccccn2)nc1 | > 10000 nM |
| c1ccc(CN(Cc2ccc3c(c2)-c2cc(CN4CCCNCCNCCCNCC4)ccc2OCCCCO3)Cc2ccccn2)nc1 | > 10000 nM |
| c1ccc(CN(Cc2ccc3ccc(CN4CCCNCCNCCCNCC4)cc3c2)Cc2ccccn2)nc1 | > 10000 nM |

Target: T1, C-X-C chemokine receptor type 4
Assay: Competitive inhibition of [125I]-CXCL12 binding to CXCR4 in human Jurkat cells at 1 uM in presence of ZnCl2 after 2 hrs by gamma counting analysis relative to control
Type: cell-based
Details: not given

| SMILES | inhibition |
| --- | --- |
| c1ccc(CN(Cc2ccc(-c3ncccc3CN3CCCNCCNCCCNCC3)cc2)Cc2ccccn2)nc1 | 88.5% |
| c1ccc(CN(Cc2ccnc(-c3ccc(CN4CCCNCCNCCCNCC4)cc3)c2)Cc2ccccn2)nc1 | 89.7% |
| c1ccc(CN(Cc2ccccn2)Cc2ccccc2-c2ccccc2CN2CCCNCCNCCCNCC2)nc1 | 74.1% |
| c1ccc(CN(Cc2cccc(-c3ccccc3CN3CCCNCCNCCCNCC3)c2)Cc2ccccn2)nc1 | 116% |
| c1ccc(CN(Cc2ccc3c(c2)-c2cc(CN4CCCNCCNCCCNCC4)ccc2OCCCCO3)Cc2ccccn2)nc1 | 78.4% |
| c1ccc(CN(Cc2ccc3ccc(CN4CCCNCCNCCCNCC4)cc3c2)Cc2ccccn2)nc1 | 87.5% |

Target: T1, C-X-C chemokine receptor type 4
Assay: Competitive inhibition of TAMRAAc-TZ14011 binding to CXCR4 (unknown origin) expressed in CHO cells at 1 uM in absence of ZnCl2 by NanoBRET assay relative to control
Type: cell-based
Details: not given
Method in brief: (§1)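 Single-point competition in CHO cells stably expressing N-terminally Nluc-tagged CXCR4 (5 x 10^4 cells, seeded 24 h earlier at 37 °C, 5% CO2, medium then replaced with OptiMEM). Cells were incubated with 10 nM TAMRA-Ac-TZ14011 plus 1 µM compound, without or with 10 µM ZnCl2 (10 eq), for 1 h at 25 °C. Furimazine was added and BRET read as acceptor (>610 nm) over donor (460 nm). Inhibition is relative to no compound and to excess Ac-TZ14011; mean ± SEM, n = 3.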

| SMILES | inhibition |
| --- | --- |
| c1ccc(CN(Cc2ccc(-c3ncccc3CN3CCCNCCNCCCNCC3)cc2)Cc2ccccn2)nc1 | 31.9% |
| c1ccc(CN(Cc2ccnc(-c3ccc(CN4CCCNCCNCCCNCC4)cc3)c2)Cc2ccccn2)nc1 | 79.7% |
| c1ccc(CN(Cc2ccccn2)Cc2ccccc2-c2ccccc2CN2CCCNCCNCCCNCC2)nc1 | 79.8% |
| c1ccc(CN(Cc2cccc(-c3ccccc3CN3CCCNCCNCCCNCC3)c2)Cc2ccccn2)nc1 | 44.4% |
| c1ccc(CN(Cc2ccc3c(c2)-c2cc(CN4CCCNCCNCCCNCC4)ccc2OCCCCO3)Cc2ccccn2)nc1 | 54.5% |
| c1ccc(CN(Cc2ccc3ccc(CN4CCCNCCNCCCNCC4)cc3c2)Cc2ccccn2)nc1 | 82.1% |

Test system: Human immunodeficiency virus 1
Assay: Antiviral activity against R5 tropic HIV-1 NL(AD8) infected in human MT4 cells assessed as protection against virus-induced cytopathic effect at 10 uM in absence of ZnCl2 after 5 days by MTT assay
Type: functional
Details: Human immunodeficiency virus 1, NL(AD8), MT4, 120 h

| SMILES | inhibition at 10 µM |
| --- | --- |
| c1ccc(CN(Cc2ccc(-c3ncccc3CN3CCCNCCNCCCNCC3)cc2)Cc2ccccn2)nc1 | < 30% |
| c1ccc(CN(Cc2ccnc(-c3ccc(CN4CCCNCCNCCCNCC4)cc3)c2)Cc2ccccn2)nc1 | < 30% |
| c1ccc(CN(Cc2ccccn2)Cc2ccccc2-c2ccccc2CN2CCCNCCNCCCNCC2)nc1 | < 30% |
| c1ccc(CN(Cc2cccc(-c3ccccc3CN3CCCNCCNCCCNCC3)c2)Cc2ccccn2)nc1 | < 30% |
| c1ccc(CN(Cc2ccc3c(c2)-c2cc(CN4CCCNCCNCCCNCC4)ccc2OCCCCO3)Cc2ccccn2)nc1 | < 30% |
| c1ccc(CN(Cc2ccc3ccc(CN4CCCNCCNCCCNCC4)cc3c2)Cc2ccccn2)nc1 | < 30% |

Target: T1, C-X-C chemokine receptor type 4
Assay: Competitive inhibition of TAMRAAc-TZ14011 binding to CXCR4 (unknown origin) expressed in CHO cells in presence of ZnCl2 by NanoBRET assay relative to control
Type: cell-based
Details: not given
Method in brief: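 Cells were incubated with 10 nM TAMRA-Ac-TZ14011 and compound plus ZnCl2 (10 eq). Furimazine was added and BRET ratio taken as >610 nm over 460 nm emission. Inhibition is scaled between no compound and excess Ac-TZ14011.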

| SMILES | IC50 |
| --- | --- |
| c1ccc(CN(Cc2ccc(-c3ncccc3CN3CCCNCCNCCCNCC3)cc2)Cc2ccccn2)nc1 | 4.5 nM |

Target: T1, C-X-C chemokine receptor type 4
Assay: Competitive inhibition of TAMRAAc-TZ14011 binding to CXCR4 (unknown origin) expressed in CHO cells at 1 uM in presence of ZnCl2 by NanoBRET assay relative to control
Type: cell-based
Details: not given
Method in brief: as §1

| SMILES | inhibition |
| --- | --- |
| c1ccc(CN(Cc2ccc(-c3ncccc3CN3CCCNCCNCCCNCC3)cc2)Cc2ccccn2)nc1 | 93.9% |
| c1ccc(CN(Cc2ccnc(-c3ccc(CN4CCCNCCNCCCNCC4)cc3)c2)Cc2ccccn2)nc1 | 92.6% |
| c1ccc(CN(Cc2ccccn2)Cc2ccccc2-c2ccccc2CN2CCCNCCNCCCNCC2)nc1 | 99% |
| c1ccc(CN(Cc2cccc(-c3ccccc3CN3CCCNCCNCCCNCC3)c2)Cc2ccccn2)nc1 | 83.1% |
| c1ccc(CN(Cc2ccc3c(c2)-c2cc(CN4CCCNCCNCCCNCC4)ccc2OCCCCO3)Cc2ccccn2)nc1 | 78.9% |
| c1ccc(CN(Cc2ccc3ccc(CN4CCCNCCNCCCNCC4)cc3c2)Cc2ccccn2)nc1 | 84.8% |

Test system: Human immunodeficiency virus 1
Assay: Antiviral activity against X4 tropic HIV-1 NL4-3 infected in human MT4 cells assessed as protection against virus-induced cytopathic effect in absence of ZnCl2 after 5 days by MTT assay
Type: functional, organism-based
Details: Human immunodeficiency virus 1, NL4-3, MT4, 120 h
Method in brief: (§2)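 Protection of MT-4 cells from X4 HIV-1 NL4-3 cytopathicity. Infected cells (MOI 0.001, 2.0 × 10^4 cells/well) received graded compound concentrations, without or with ZnCl2 (10 eq), for 5 days at 37 °C. Viable cells were counted by MTT. EC50 is the concentration giving 50% protection; mean of at least three independent experiments.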

| SMILES | EC50 |
| --- | --- |
| c1ccc(CN(Cc2ccc(-c3ncccc3CN3CCCNCCNCCCNCC3)cc2)Cc2ccccn2)nc1 | 110 nM |
| c1ccc(CN(Cc2ccnc(-c3ccc(CN4CCCNCCNCCCNCC4)cc3)c2)Cc2ccccn2)nc1 | 140 nM |
| c1ccc(CN(Cc2ccccn2)Cc2ccccc2-c2ccccc2CN2CCCNCCNCCCNCC2)nc1 | 1000 nM |
| c1ccc(CN(Cc2cccc(-c3ccccc3CN3CCCNCCNCCCNCC3)c2)Cc2ccccn2)nc1 | 4200 nM |
| c1ccc(CN(Cc2ccc3c(c2)-c2cc(CN4CCCNCCNCCCNCC4)ccc2OCCCCO3)Cc2ccccn2)nc1 | 670 nM |
| c1ccc(CN(Cc2ccc3ccc(CN4CCCNCCNCCCNCC4)cc3c2)Cc2ccccn2)nc1 | 790 nM |

Test system: Human immunodeficiency virus 1
Assay: Antiviral activity against X4 tropic HIV-1 NL4-3 infected in human MT4 cells assessed as protection against virus-induced cytopathic effect in presence of ZnCl2 after 5 days by MTT assay
Type: functional, organism-based
Details: Human immunodeficiency virus 1, NL4-3, MT4, 120 h
Method in brief: as §2

| SMILES | EC50 |
| --- | --- |
| c1ccc(CN(Cc2ccc(-c3ncccc3CN3CCCNCCNCCCNCC3)cc2)Cc2ccccn2)nc1 | 61 nM |
| c1ccc(CN(Cc2ccnc(-c3ccc(CN4CCCNCCNCCCNCC4)cc3)c2)Cc2ccccn2)nc1 | 45 nM |
| c1ccc(CN(Cc2ccccn2)Cc2ccccc2-c2ccccc2CN2CCCNCCNCCCNCC2)nc1 | 5800 nM |
| c1ccc(CN(Cc2cccc(-c3ccccc3CN3CCCNCCNCCCNCC3)c2)Cc2ccccn2)nc1 | 1100 nM |
| c1ccc(CN(Cc2ccc3c(c2)-c2cc(CN4CCCNCCNCCCNCC4)ccc2OCCCCO3)Cc2ccccn2)nc1 | 280 nM |
| c1ccc(CN(Cc2ccc3ccc(CN4CCCNCCNCCCNCC4)cc3c2)Cc2ccccn2)nc1 | 1100 nM |

Test system: Human immunodeficiency virus 1
Assay: Antiviral activity against R5 tropic HIV-1 NL(AD8) infected in human MT4 cells assessed as protection against virus-induced cytopathic effect at 10 uM in presence of ZnCl2 after 5 days by MTT assay
Type: functional
Details: Human immunodeficiency virus 1, NL(AD8), MT4, 120 h

| SMILES | inhibition at 10 µM |
| --- | --- |
| c1ccc(CN(Cc2ccc(-c3ncccc3CN3CCCNCCNCCCNCC3)cc2)Cc2ccccn2)nc1 | < 30% |
| c1ccc(CN(Cc2ccnc(-c3ccc(CN4CCCNCCNCCCNCC4)cc3)c2)Cc2ccccn2)nc1 | < 30% |
| c1ccc(CN(Cc2ccccn2)Cc2ccccc2-c2ccccc2CN2CCCNCCNCCCNCC2)nc1 | < 30% |
| c1ccc(CN(Cc2cccc(-c3ccccc3CN3CCCNCCNCCCNCC3)c2)Cc2ccccn2)nc1 | < 30% |
| c1ccc(CN(Cc2ccc3c(c2)-c2cc(CN4CCCNCCNCCCNCC4)ccc2OCCCCO3)Cc2ccccn2)nc1 | < 30% |
| c1ccc(CN(Cc2ccc3ccc(CN4CCCNCCNCCCNCC4)cc3c2)Cc2ccccn2)nc1 | < 30% |

Source: ChEMBL document CHEMBL4368937, “Design, synthesis and biological evaluation of low molecular weight CXCR4 ligands” (Bioorg Med Chem, 2019)
